Sampled rows, rich in hits. Any-hit rate of the full collection: about 2.3%.
MEKK3 PB1 HTS = modulators (inhibitors or enhancers) of MEK5 binding to human MEKK3 PB1 domain; Q99759; bead-based flow cytometry, Alexa488-MEK5 binding to MEKK3; actives lie on both sides; 0 = blocked by unlabeled MEK5, 100 = vehicle; binding response (% of control), % at 10 µM; 290,000 tested, 1.4% active; AID 1529;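 active means binding response more than 3 SD above or below the average of its plate-row segment, actives on both sides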;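 further: Alexa488 bead fluorescence after subtracting the streptavidin-only scavenger bead signal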
Target sequence (Q99759 whole entry, looked up, the tested form may be a part): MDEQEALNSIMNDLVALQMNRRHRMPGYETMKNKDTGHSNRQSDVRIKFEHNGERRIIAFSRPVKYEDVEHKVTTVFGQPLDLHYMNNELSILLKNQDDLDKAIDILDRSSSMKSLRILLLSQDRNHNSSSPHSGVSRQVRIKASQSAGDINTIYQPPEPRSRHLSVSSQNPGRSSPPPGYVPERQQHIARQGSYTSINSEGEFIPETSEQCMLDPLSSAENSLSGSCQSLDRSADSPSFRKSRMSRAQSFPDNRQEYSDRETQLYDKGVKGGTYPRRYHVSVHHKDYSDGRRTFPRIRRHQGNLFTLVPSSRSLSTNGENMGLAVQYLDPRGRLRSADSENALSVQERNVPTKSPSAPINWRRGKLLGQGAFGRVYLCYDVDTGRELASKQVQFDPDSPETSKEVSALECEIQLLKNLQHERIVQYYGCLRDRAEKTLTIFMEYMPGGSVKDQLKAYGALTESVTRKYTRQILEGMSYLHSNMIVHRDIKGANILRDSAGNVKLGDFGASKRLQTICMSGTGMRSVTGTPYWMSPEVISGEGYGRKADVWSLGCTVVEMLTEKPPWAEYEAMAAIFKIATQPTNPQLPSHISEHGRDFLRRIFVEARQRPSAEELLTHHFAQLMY
ABCB1 inh = inhibitors of human ABCB1 transporter, ABCG2 counter-screen. AID 1326. inhibition, % at 6.6 µM. CCRF-Adr cells, JC-1 efflux, flow cytometry. 190,000 tested, 0.067% active; in the data active means inhibition above about 40%;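 further: 0% = vehicle and 100% = reference inhibitor; higher value means more JC-1 retained so stronger ABCB1 efflux block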
ABCG2 inh = human ABCG2 inhibition, ABCB1 as counter-screen; IgMXP3 cells, JC-1 efflux, flow cytometry; 190,000 tested, 0.1% active; inhibition, % at 6.6 µM; Q9UNQ0;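 active means inhibition above 80%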;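 further: 0% = DMSO and 100% = nicardipine control wells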
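Incubation: cells with compound and JC-1, 10 min at 25 °C, rotating, no wash / Test system: IgMXP3 (ABCG2) plus far-red-tagged CCRF-Adr (ABCB1) cells / Compound dosing: one concentration, 6.6 µM final / Also added: JC-1 fluorescent substrate / Evaluation: efflux inhibition in percent versus controls / Detection: flow cytometry, 530 nm JC-1 signal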
MEKK2 WT-MEK5 = raises or lowers MEK5 binding to wildtype human MEKK2 PB1 domain. Q9Y2U5. bead flow cytometry, Alexa488-MEK5 binding to MEKK2 WT; actives lie on both sides. 290,000 tested, 1.1% active. binding response (% of control), % at 10 µM; in the data active means binding response below about 67% or above about 130%
MEKK2 mut-MEK5 = signal of MEK5 binding to mutant human MEKK2 PB1 domain | bead flow cytometry, Alexa488-MEK5 binding to MEKK2 mutant | 290,000 tested, 0.35% active | percent response, % at 10 µM; in the data active means percent response above about 24%, passing the limit was not always enough
MEKK2wt confirm = raises or lowers MEK5 binding to wildtype human MEKK2, retest. bead flow cytometry, Alexa488-MEK5 binding to MEKK2 WT; actives lie on both sides. 5,900 tested, 2.4% active. AID 1892. binding response (% of control), % at 10 µM. shares compounds with MEKK3 PB1 HTS; in the data active means binding response below about 16% or above about 210%; inactive means in between
MEKK2mut-MEK5 = signal of MEK5 binding to mutant human MEKK2, retest; shares compounds with MEKK3 PB1 HTS; bead flow cytometry, Alexa488-MEK5 binding to MEKK2 mutant; percent response, % at 10 µM; 5,900 tested, 2% active; in the data active means percent response mostly above about 71%, no sharp cut-off; inactive means mostly below about 38%;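 further: higher means compound restores mutant binding toward wildtype level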
MEKK3-MEK5 inh = confirmation of inhibitors of MEK5 binding to human MEKK3 | shares compounds with MEKK3 PB1 HTS | bead flow cytometry, Alexa488-MEK5 binding to MEKK3; stronger effect = lower value | binding response (% of control), % at 10 µM | 5,900 tested, 1.8% active;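 active means binding response below 72% of control, or above a set upper limit, though filed actives all read lower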;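 further: 100% = DMSO only wells and 0% = binding blocked by excess unlabeled MEK5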
Starred values were filed as active, the others as inactive; / = no result shown; [ ] = another dose, or the depositor's remark.

SMILES	MEKK3 PB1 HTS	ABCB1 inh	ABCG2 inh	MEKK2 WT-MEK5	MEKK2 mut-MEK5	MEKK2wt confirm	MEKK2mut-MEK5	MEKK3-MEK5 inh
COc1ccc(OCC(O)CNC(=O)c2ccccc2)cc1 (configuration not stated)	96	/	/	103	3	/	/	/
COc1ccccc1OCc1ccc(C(=O)c2ccccc2)cc1	103	/	/	100	4	/	/	/
O=C(Nc1ccccc1)c1ccc(S(=O)(=O)N2CCOCC2)cc1	136*	0	2	135*	10	103	2	101
CCn1cc(C(=O)O)c(=O)c2cc(F)c(N3CCN(C(=S)NC(=O)c4ccc(Br)cc4)CC3)cc21	59*[inhibitor]	0	3	85	54*	-1.0*[inhibitor]	-2	99
CN(C)C(=O)COc1ccc(S(=O)(=O)c2ccc(OCC(=O)N(C)C)cc2)cc1	107	/	/	107	9	/	/	/
O=C(Nc1cccc(-c2cccc(Cl)c2)c1)C1CCN(Cc2ccccn2)CC1	110	/	/	140*	23	195	61	110
CCCNCC1C(Oc2ccc(Cl)cc2Cl)C(=O)N1c1cccc(C)c1C (configuration not stated)	136*	3	3	135	4	128	12	98
CCOc1ccc(CCN2C(=O)C(=O)N([C@H](CCCN(C)Cc3ccccc3)CNCc3ccccc3)C[C@@H]2C(C)C)cc1	96	/	/	105	5	/	/	/
CCN1CCN(CCNC(=O)c2ccc(/C=C3/Sc4ccccc4N(Cc4ccccc4C)C3=O)cc2)CC1	104	1	-5	203*	54*	193	67	110
COc1ccc2cc3c(N)nn(C(=O)c4ccc(Cl)c([N+](=O)[O-])c4)c3nc2c1	104	1	6	89	-2	/	/	/
O=C1c2ccccc2NC2(CCCCC2)N1N=C1CCCCC1	75*[inhibitor]	0	3	90	-1	102	2	104
COc1ccc(-c2noc(CN(C(=O)C(C)(C)C)C(C)C)n2)cc1	118	-3	-5	114	25*	98	-3	100
Cc1ccccc1C1NC(c2ccccc2C)C(C)C(=O)C1C (configuration not stated)	107	/	/	105	4	/	/	/
CCOc1ccccc1CN1CCC(n2nccc2NC(=O)CCc2ccccc2)CC1	104	/	/	122	16	/	/	/
COc1ccc(NC(=O)CSc2ccc3nnc(-c4ccccn4)n3n2)c(OC)c1	100	/	/	96	0	/	/	/
O=C(CNC(=O)c1ccccc1F)OCC(=O)c1ccc(Cl)s1	96	/	/	96	2	/	/	/
CCOC(=O)C1CCN(C(=O)COC(=O)Cc2ccc(Cl)cc2)CC1	106	/	/	108	7	/	/	/
C#CC[N+]1(CC#Cc2ccccc2)CCOCC1	102	0	3	103	3	/	/	/
O=C(NCc1ccco1)c1ccc(S(=O)(=O)N2CCOCC2)cc1	116	0	0	106	5	/	/	/
CC1(c2ccc(OC(F)F)cc2)NC(=O)N(CC(=O)Nc2cccc(F)c2)C1=O (configuration not stated)	101	/	/	97	1	/	/	/
O=C(CNC(=O)c1ccccc1)N/N=C/c1ccccc1Cl	129*	0	1	112	1	96	0	100
COCCNC(=S)N(CCc1c(C)[nH]c2ccc(Cl)cc12)Cc1cccnc1	107	/	/	124	24*	115	1	100
O=C(CSc1nc2c(c(=O)n1-c1ccc(F)cc1)SCC2)NCc1ccco1	124*	2	28	120	4	103	-1	100
CSc1ccc(-c2sc(Nc3ccccc3)n[n+]2-c2ccccc2)cc1	106	/	/	148*	10	121	31	102
CCN1CCN(c2cc(C(C)(C)C)nc3c(-c4ccccc4)c(C)nn23)CC1	104	3	6	147*	21	131	12	103
SMILES	MEKK3 PB1 HTS	ABCB1 inh	ABCG2 inh	MEKK2 WT-MEK5	MEKK2 mut-MEK5	MEKK2wt confirm	MEKK2mut-MEK5	MEKK3-MEK5 inh
CCCCc1ccc(-c2nc(N)n[nH]2)cc1	1.0*[inhibitor]	0	0	2.0*[inhibitor]	-21	106	5	103
CC(C)C[C@H]1CN=C(Nc2ccccc2)N1CCCC1CCCCC1	105	/	/	126	24*	127	13	104
COc1ccc(C2CC2C(C)=O)cc1 (configuration not stated)	134*	0	2	121	5	98	0	102
CC1Sc2ccc(S(=O)(=O)CCC(=O)NC(C)c3ccccc3)cc2NC1=O (configuration not stated)	104	/	/	100	6	/	/	/
Cc1ccc(Sc2cnccc2C#N)cc1	97	/	/	99	-1	/	/	/
Cc1ccc(Nc2c(-c3ccccc3O)nc3cnccn23)cc1	110	1	7	97	-3	/	/	/
O=C(CSc1ncnc2ccccc12)c1cccs1	63*[inhibitor]	0	2	80	-4	103	1	100
CC(c1ccccc1)N1CCn2c(nc3cc(NC(=O)c4cccs4)ccc32)C1 (configuration not stated)	19*[inhibitor]	1	2	35*[inhibitor]	-33	101	7	101
CCC(C)c1ccc(NC(=S)NCCn2cc(Cl)cn2)cc1 (configuration not stated)	103	1	5	110	5	/	/	/
O=C(NCc1ccc(F)cc1)C1CCC(CNS(=O)(=O)c2cccs2)CC1 (configuration not stated)	94	/	/	89	-5	/	/	/
Cc1cc(C)c2nc(C)cc(N/N=C/c3ccc(O)cc3)c2c1	115	/	/	237*	119*	244*	102*	111
CN(c1ccc(C(=O)NCc2ccncc2)cc1)S(=O)(=O)c1ccc(Cl)cc1	105	/	/	115	13	/	/	/
CCCS/C(N)=N/N=C/c1ccccc1O	108	0	4	107	10	/	/	/
Fc1ccc(/C=C\c2nccc3c2[nH]c2ccccc23)cc1	112	-1	6	195*	36	181	43	109
COc1cccc(NC(=O)c2ccc(NCCCN3CCC(C)CC3)c([N+](=O)[O-])c2)c1	100	0	2	130	11	/	/	/
Cc1ccc2c(c1)c(C)c(C)n2CC(O)Cn1nc(C)cc1C (configuration not stated)	110	0	2	39*[inhibitor]	3	100	1	102
O=C(NN1C(=O)c2cc(Br)ccc2NC1c1ccccc1Cl)c1ccncc1 (configuration not stated)	101	0	2	99	2	/	/	/
